Only some compounds are listed: those with a hit (about 2.6% of all), similar ones and a draw of the others.
Platelet DG rel: modulates dense granule release in human platelets. human platelet-rich plasma, SFLLRN dense granule ATP release, luminescence. inhibition, %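 (compounds screened at 7.5 µM in platelet-rich plasma)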. 0.22% of 300,000 active. AID 1663;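 active means mean replicate score, as percent of positive control, at or above 50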
TAAR1 antag: human TAAR1 antagonism; CHO RD-HGA16 TAAR1, Fluo-8 calcium fluorescence, antagonist; inhibition, % at 3 µM; 1.5% of 360,000 active;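 active means inhibition above a per-plate cutoff, the mean inhibition of test compounds on that plate plus 3 SD, cut at about 49% in these data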;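 further: 0% = DMSO plus EC80 beta-PEA response and 100% = DMSO alone without agonist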
Target sequence (Q96RJ0 whole entry, looked up): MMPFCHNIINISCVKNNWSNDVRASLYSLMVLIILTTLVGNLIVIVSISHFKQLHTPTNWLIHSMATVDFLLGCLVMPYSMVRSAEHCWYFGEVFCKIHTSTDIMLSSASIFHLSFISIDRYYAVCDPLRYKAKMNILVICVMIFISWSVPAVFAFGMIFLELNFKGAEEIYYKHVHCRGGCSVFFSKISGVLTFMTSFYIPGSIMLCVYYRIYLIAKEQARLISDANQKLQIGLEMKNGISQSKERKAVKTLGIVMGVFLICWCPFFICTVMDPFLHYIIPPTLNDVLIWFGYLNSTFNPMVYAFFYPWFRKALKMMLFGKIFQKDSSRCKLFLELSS
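Test system: CHO RD-HGA16 cells bearing hTAAR1 | Reagent: β-PEA, EC80 | Compound dosing: 3 µM, single point | Schedule: Dye loading 75 min at 37 °C, then 30 min room temperature | Signal: Calcium fluorescence with Fluo-8 | Evaluation: Percent inhibition of PEA-evoked calcium signal, max/basal emission ratio | Control set: DMSO-only wells and EC80 β-PEA-stimulated wells | Repeats: Singlicate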
TAAR1 agonist: agonists of human TAAR1; 0.99% of 360,000 active; CHO RD-HGA16 TAAR1, Fluo-8 calcium fluorescence; vehicle wells 0%, saturating PEA agonist 100%; activation, % at 3 µM;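 active means activation above the mean activation of all test compounds in the run plus 3 SD, cut at about 38% in these data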
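System: CHO-derived RD-HGA16 cells with stable Gα16 and human TAAR1 / Times: 17-24 h plating, Fluo-8 75 min 37 °C, 30 min RT / Technique: calcium-sensitive Fluo-8 signal, excitation 470-495, emission 515-575 nm / Measure: % activation relative to PEA EC100 response / Benchmarks: DMSO and PEA EC100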
Rce1 inh: yeast Ras-converting enzyme inhibition; yeast membranes, quenched prenylated peptide cleavage fluorescence; 0.27% of 290,000 active; AID 2563; Q03530; calls only;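 active means fall in fluorescence gain of 50% or more versus controls, with final raw signal at or below 3038400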;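 further: plate controls were neutral control wells for no effect and wells lacking membranes for full effect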
Target sequence (Q03530 whole entry, looked up): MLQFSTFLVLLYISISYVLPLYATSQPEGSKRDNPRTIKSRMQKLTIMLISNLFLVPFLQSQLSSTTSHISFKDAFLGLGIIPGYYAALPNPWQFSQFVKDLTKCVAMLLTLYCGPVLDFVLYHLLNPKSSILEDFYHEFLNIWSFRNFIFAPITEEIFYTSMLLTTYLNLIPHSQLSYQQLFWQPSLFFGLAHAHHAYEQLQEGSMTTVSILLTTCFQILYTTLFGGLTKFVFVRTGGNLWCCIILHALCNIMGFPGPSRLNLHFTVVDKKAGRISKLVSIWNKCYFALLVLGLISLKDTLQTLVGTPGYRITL
VLA-4 inh: inhibition in a human VLA-4 binding assay. P13612. AID 2557. 0.2% of 330,000 active. inhibition, % (about 7 µM as worked out from the volumes in the protocol). VLA-4 expressing cells, ligand binding flow cytometry; in the data active means inhibition above about 50%
nonsel antag count: counter-screen for TAAR1 antagonists: nonselective antagonists; 77% of 2,400 active; counterscreen cell line, calcium fluorescence, antagonist mode; inhibition, % at 3 µM; shares compounds with TAAR1 antag; in the data active means inhibition above about 22%;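 further: CHO-Ga16 host cells stimulated with ATP at an EC80 level; 0% = agonist EC80 plus vehicle and 100% = vehicle without agonist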
TAAR1 antag conf: human TAAR1 antagonism, confirmed | shares compounds with TAAR1 antag | TAAR1-expressing cells, fluorescence antagonist read-out | inhibition, % at 3 µM | 40% of 2,400 active | AID 651785; in the data active means inhibition above about 49%;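 further: CHO-Ga16 host cells challenged with agonist PEA near its EC80; 0% = agonist at EC80 plus vehicle and 100% = vehicle with no agonist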
Ga16 nonsel ag: nonselective Ga16 agonism, counter-screen | Ga16-expressing cells, calcium fluorescence, agonist counterscreen | 18% of 2,400 active | activation, % at 3 µM | shares compounds with TAAR1 antag | AID 651953; in the data active means activation above about 12%;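 further: 0% = vehicle wells and 100% = saturating stimulus response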
TAAR1 ag counter: activates human TAAR1 in antagonist counter-screen; 2% of 2,400 active; shares compounds with TAAR1 antag; activation, % at 3 µM; hTAAR1 cell line, fluorescence activation, agonist mode; in the data active means activation above about 37%;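 further: CHO cells stably expressing TAAR1 with calcium dye readout; 0% = DMSO vehicle and 100% = full agonist response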
* marks the source's active call; other numbers are inactive results; i = inactive; ? = inconclusive; / = not tested or not shown.

SMILES	Platelet DG rel	TAAR1 antag	TAAR1 agonist	Rce1 inh	VLA-4 inh	nonsel antag count	TAAR1 antag conf	Ga16 nonsel ag	TAAR1 ag counter
CCOc1cc(CNCCN2CCOCC2)ccc1OCc1ccccc1Cl	?	-26	4	i	3	/	/	/	/
Cc1ccc(S(=O)(=O)N(C)C[C@@H]2OCc3cnnn3CCCC(=O)N([C@@H](C)CO)C[C@H]2C)cc1	/	-32	11	/	/	/	/	/	/
CC1(c2ccccc2)NC(=O)N(CC(=O)Nc2cccc(/C=C/c3ccccn3)c2)C1=O (stereo not drawn)	-7	50*	9	i	1	15	33	6	10
COC(=O)C1=C(C)N(Cc2ccc(C(F)(F)F)cc2)C(=NCc2ccc(C(F)(F)F)cc2)NC1c1cccc(F)c1 (stereo not drawn)	/	25	18	/	/	/	/	/	/
COc1ccc(-c2csc(NC(=O)c3cccc(N4C(=O)CCC4=O)c3)n2)cc1OC	/	65*	8	/	18	21	33	7	9
CCN(CC(=O)Nc1c(F)cccc1F)C(=O)C1CCN(c2ncnc3sc(C)c(C)c23)CC1	10	58*	13	i	-1	23*	39	8	5
O=C(c1ccco1)N(CCCN1CCOCC1)c1nc(-c2ccc(F)cc2)cs1	0	57*	8	i	-2	20	39	5	6
CC(C)(C)c1ccc(C(=O)Nc2ccc(NC(=O)c3ccco3)cc2)cc1	4	58*	11	i	3	22*	43	7	2
O=C(N/N=C\c1ccc(COc2ccc([N+](=O)[O-])cc2)o1)c1cccc(Cl)c1	-8	56*	16	i	-6	26*	42	4	5
N#CCc1ccc(NC(=O)c2ccc(S(=O)(=O)N3CCCC3)cc2)cc1	-3	57*	23	i	-2	30*	54*	15*	17
COc1ccc(N(C)S(=O)(=O)c2cccc(C(=O)NC3CCC(C)CC3)c2)cc1 (stereo not drawn)	-2	18	9	i	4	/	/	/	/
Cc1cc(S(=O)(=O)N2CCCC(N3CCOCC3)C2)c(C)cc1Cl (stereo not drawn)	0	-4	10	i	16	/	/	/	/
Cc1ccc(S(=O)(=O)Nc2ccccc2N=Cc2ccc([N+](=O)[O-])cc2[N+](=O)[O-])cc1	/	64*	13	/	/	-4	-3	0	6
CCC(=O)NC(=S)Nc1ccc(NC(=O)COc2ccc(Cl)c(C)c2)cc1	0	3	2	i	11	/	/	/	/
COc1cc(S(=O)(=O)NC2CCSc3ccccc32)ccc1NC(C)=O (stereo not drawn)	-15	7	1	i	-8	/	/	/	/
O=C(Nc1ccncc1)Nc1ccncc1	-2	1	2	i	-1	/	/	/	/
COc1ccccc1Nc1nnc(SCc2cc(=O)n3cc(C)ccc3n2)s1	-5	69*	16	/	8	30*	45	9	7
CCN1C(=O)C(CC(=O)Nc2ccc(OC)cc2)N(CCCN2CCN(c3ccc(F)cc3)CC2)C1=S (stereo not drawn)	10	66*	27	i	12	32*	45	17*	15
Cc1cc(C)cc(NC(=O)CN2C(=O)NC(C)(c3ccccc3)C2=O)c1 (stereo not drawn)	-17	8	8	i	4	/	/	/	/
CCC(c1nnnn1Cc1ccccc1)N(Cc1ccco1)Cc1cc2cc(OC)ccc2[nH]c1=O (stereo not drawn)	?	-6	4	i	5	/	/	/	/
CCOC(=O)C1=C(COC(=O)Cc2ccc(Cl)cc2)NC(=O)NC1C (stereo not drawn)	/	60*	17	/	-9	25*	42	8	5
O=C(Cc1c(F)cccc1Cl)NCCc1c[nH]c2ccccc12	-7	17	3	i	6	/	/	/	/
CN(Cc1ccccc1)C(=O)c1ccc(NC(=O)C2CCN(C(=O)OC(C)(C)C)CC2)cc1	/	60*	23	/	6	47*	43	14*	14
CC1(C)OC(=O)C2=C(C[C@@H](C3CCCCC3)O[C@H]2c2ccc(Cl)cc2)O1	/	50*	5	/	/	4	13	7	14
O=C(CC1SCCNC1=O)Nc1ccc(F)c(Cl)c1 (stereo not drawn)	0	-7	7	i	6	/	/	/	/
SMILES	Platelet DG rel	TAAR1 antag	TAAR1 agonist	Rce1 inh	VLA-4 inh	nonsel antag count	TAAR1 antag conf	Ga16 nonsel ag	TAAR1 ag counter
O=C(N=Nc1c(O)n(Cc2ccccc2)c2ccccc12)c1cc2ccccc2cc1O	2	7	0	i	-6	/	/	/	/
CC(C)=CC(=O)NCC1CCN(C(=O)C(=O)c2cc3ccccc3o2)CC1	/	-3	4	/	/	/	/	/	/
CCc1sc(C(=O)Nc2ccc3c(c2)OCO3)cc1C	/	-5	-4	/	7	/	/	/	/
COc1ccc(S(=O)(=O)N2CCCCC2)cc1NC(=O)C1CC1	/	-8	0	/	4	/	/	/	/
Cc1cc(NC(=O)c2cccnc2)ccc1NC(=O)c1cc2ccccc2o1	-3	57*	32	i	-5	22*	44	10	37
COc1cccc(NC(=O)c2cc(-c3ccc(C)o3)nc3ccccc23)c1	1	55*	7	i	-4	25*	42	7	5
CC(=O)NCCNC(=O)c1ccc(CSc2nc3ccccc3s2)cc1	1	-17	5	i	2	/	/	/	/
CN(C)c1ccc(C(CNC(=O)c2ccc(-c3ccccc3)cc2)N2CCOCC2)cc1 (stereo not drawn)	-8	-41	2	i	-5	/	/	/	/
COc1ccc(C(C(=O)NCC2CCCO2)N(Cc2cccs2)C(=O)c2snc(C(N)=O)c2N)cc1OC (stereo not drawn)	-1	55*	23	i	-2	25*	44	9	15
Cc1ccc(C(=O)NCC(=O)OCC(=O)/C=C2\N(C)c3ccccc3C2(C)C)cc1C	-17	58*	3	i	-119	29*	41	6	8
CC(C)C1C(=O)N(Cc2cn(CC3CCCCC3)nn2)CCS(=O)(=O)N1Cc1ccc(-c2ccc(Cl)nc2)cc1 (stereo not drawn)	/	-29	5	/	/	/	/	/	/
NC(=O)c1cccc(-c2coc3c(C(=O)NCCc4ccccc4)cccc23)c1	/	64*	6	/	/	36*	45	6	6
COc1ccc(OCC(O)CNC(C)c2ccccc2)cc1 (stereo not drawn)	9	-26	4	i	0	/	/	/	/
COc1ccccc1/C=C1\SC(=S)N(CCC(=O)NNC(=O)c2ccccc2OC)C1=O	0	5	-1	i	6	/	/	/	/
Oc1ccc(/C=N/Nc2ncc(Br)cn2)c(O)c1	7	-8	5	i	0	/	/	/	/
